Results as given in ChEMBL document CHEMBL2331102 (Bioorg Med Chem, 2013).
Converted amounts (≈) assume the structure as drawn.

How the values were obtained:
Trypanosoma cruzi = experiment: Antitrypanosomal activity against Trypanosoma cruzi Tulahuen TcVI extracellular trypomastigotes forms transfected with beta-galactosidase gene infected in rat L6 cells assessed as inhibition of parasite growth after 4 days; assay type: functional, organism-based; conditions: L6, 96 h
Outline: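 L6 rat skeletal myoblasts were infected with extracellular trypomastigotes of β-galactosidase-transfected T. cruzi Tulahuen TcVI. After 48 h to establish infection, compound was added and incubation continued 4 days, exposing trypomastigote and intracellular amastigote forms.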

CYP3A4/5 = CYP3A4/5 (Homo sapiens, UniProt P08684+P20815); experiment: Inhibition of CYP3A4/5 in human liver microsomes assessed as reduction in testosterone-beta-hydroxylation; assay type: ADME, Microsome; conditions: probe testosterone
Outline: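 CYP3A4 inhibition measured as inhibition of testosterone β-hydroxylation, reported as IC50 (µM).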

[1] = Kinetic solubility of the compound at pH 6.5 phosphate buffer by nephelometric analysis; assay type: physicochemical; conditions: read-out: Kinetic_solubility
Outline: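 Kinetic solubility in phosphate buffer at pH 6.5, determined by nephelometry and reported in µg/mL.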

L6 = experiment: Cytotoxicity against rat L6 cells after 72 hrs by Alamar Blue assay; assay type: cell-based; conditions: L6, 72 h
Outline: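 Counter-screen for cytotoxicity in uninfected L6 rat skeletal muscle myoblasts, with IC50 recorded in µM.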

[2] = Selectivity index, ratio of IC50 for rat L6 cells to IC50 for Trypanosoma cruzi Tulahuen TcVI extracellular trypomastigotes forms; assay type: toxicity, cell-based; conditions: read-out: Ratio IC50
Outline: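 Ratio of the L6 myoblast cytotoxicity IC50 to the IC50 against β-galactosidase-expressing T. cruzi Tulahuen TcVI.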

SMILES	IC50 (Trypanosoma cruzi) [nM]	IC50 (CYP3A4/5) [nM]	solubility kinetic [1] [µg/mL]	IC50 (L6) [nM]	selectivity ratio [2]
CC(=O)N1CCN(C(c2ccc(Cl)cc2)c2cccnc2)CC1 (centres undefined)	240	7400	> 100	> 100000	> 100
CC(C)(C)NC(=O)N1CCN(C(c2cncnc2)c2ccc(Cl)cc2F)CC1 (centres undefined)	54	6900	50 (≈ 123 µM)	> 100000	> 100
N#Cc1ccc(C(c2cccnc2)N2CCN(C(=O)NC3CC3)CC2)cc1 (centres undefined)	> 1000			> 100000	> 100
O=C(Nc1ccc(Cl)cc1)N1CCN(C(c2cncnc2)c2ccc(Cl)cc2F)CC1 (centres undefined)	10	300	3.1 (≈ 6.73 µM)		> 100
O=S(=O)(c1ccc(Cl)cc1)N1CCN(C(c2ccc(Cl)cc2)c2cccnc2)CC1 (centres undefined)	24				> 100
CC(C)c1ccc(NC(=O)N2CCN(C(c3cncnc3)c3ccc(Cl)cc3F)CC2)cc1 (centres undefined)	7				> 100
O=C(Cn1ccnc1[N+](=O)[O-])NCc1ccccc1 [BENZNIDAZOLE]	1150			> 100000	
O=C(Nc1ccccc1)N1CCN(C(c2cccnc2)c2ccc(Cl)cc2F)CC1 (centres undefined)	6				> 100
CC(C)S(=O)(=O)N1CCN(C(c2ccc(Cl)cc2)c2cccnc2)CC1 (centres undefined)	28	810	12.5 (≈ 31.7 µM)	> 100000	> 100
CC(C)(C)OC(=O)N1CCN(C(c2ccc(C(F)(F)F)cc2)c2cccnc2)CC1 (centres undefined)	17				> 100
CS(=O)(=O)N1CCN(C(c2ccc(Cl)cc2)c2cccnc2)CC1 (centres undefined)	110	3600	12.5 (≈ 34.2 µM)	> 100000	> 100
O=C(Nc1ccc(Cl)cc1)N1CCN(C(c2ccc(Cl)cc2)c2cncnc2)CC1 (centres undefined)	22				> 100
Cc1csc(C(=O)N2CCN(C(c3ccc(C#N)cc3)c3cccnc3)CC2)n1 (centres undefined)	513			> 100000	> 100
CS(=O)(=O)N1CCN(C(c2ccc(C(F)(F)F)cc2)c2cccnc2)CC1 (centres undefined)	77			> 100000	> 100
Cc1noc(N2CCN(C(c3cccnc3)c3ccc(C(F)(F)F)cc3F)CC2)n1 (centres undefined)	17				> 100
N#Cc1ccc(C(c2cccnc2)N2CCN(C(=O)C3CC3)CC2)cc1 (centres undefined)	281			> 100000	> 100
CS(=O)(=O)N1CCN(C(c2ccc(C(F)(F)F)cc2)c2cncnc2)CC1 (centres undefined)	769			> 100000	> 100
CC(C)(C)C(=O)N1CCN(C(c2cccnc2)c2ccc(C(F)(F)F)cc2F)CC1 (centres undefined)	24	3900	12.5 (≈ 29.5 µM)		> 100
COc1ccccc1N1CCN(C(c2ccc(Cl)cc2)c2cccnc2)CC1 (centres undefined)	20				> 100
CC(C)c1ccc(S(=O)(=O)N2CCN(C(c3ccc(Cl)cc3)c3cccnc3)CC2)cc1 (centres undefined)	12				> 100
COc1ccccc1N1CCN(C(c2ccc(C(F)(F)F)cc2)c2cnccn2)CC1 (centres undefined)	240	25000	3.1 (≈ 7.24 µM)		> 100
N#Cc1ccc(C(c2cccnc2)N2CCN(c3nccs3)CC2)cc1 (centres undefined)	50			> 100000	> 100
CS(=O)(=O)N1CCN(C(c2cccnc2)c2ccc(C(F)(F)F)cc2F)CC1 (centres undefined)	28	1000	25 (≈ 59.9 µM)		> 100
O=S(=O)(c1ccccc1)N1CCN(C(c2ccc(Cl)cc2)c2cccnc2)CC1 (centres undefined)	9	1900	< 1.6		> 100
O=C(C1CCCCC1)N1CCN(C(c2cccnc2)c2ccc(Cl)cc2F)CC1 (centres undefined)	28	3900	6.3 (≈ 15.1 µM)		> 100

SMILES	IC50 (Trypanosoma cruzi) [nM]	IC50 (CYP3A4/5) [nM]	solubility kinetic [1] [µg/mL]	IC50 (L6) [nM]	selectivity ratio [2]
CC(C)(C)OC(=O)N1CCN(C(c2cncnc2)c2ccc(Cl)cc2F)CC1 (centres undefined)	24	2900	12.5 (≈ 30.7 µM)		> 100
CC(C)Oc1ccc(C(c2cccnc2)N2CCN(C(=O)C(C)C)CC2)cc1 (centres undefined)	35			> 100000	> 100
O=C(Oc1ccccc1)N1CCN(C(c2ccc(Cl)cc2)c2cccnc2)CC1 (centres undefined)	8				> 100
CC(C)(C)C(=O)N1CCN(C(c2cccnc2)c2ccc(Cl)cc2F)CC1 (centres undefined)	19	1000	12.5 (≈ 32.1 µM)		> 100
O=S(=O)(C1CCCCC1)N1CCN(C(c2ccc(Cl)cc2)c2cccnc2)CC1 (centres undefined)	10				> 100
CS(=O)(=O)N1CCN(C(c2ccc(Cl)cc2)c2cncnc2)CC1 (centres undefined)	880			> 100000	> 100
O=C(c1ccccc1)N1CCN(C(c2ccc(Cl)cc2)c2cccnc2)CC1 (centres undefined)	68				> 100
O=C(NC1CC1)N1CCN(C(c2ccc(C(F)(F)F)cc2)c2cccnc2)CC1 (centres undefined)	> 1000			> 100000	> 100
O=C(C1CC1)N1CCN(C(c2cncnc2)c2ccc(Cl)cc2F)CC1 (centres undefined)	171			> 100000	> 100
CC(C)(C)C(=O)N1CCN(C(c2ccc(C(F)(F)F)cc2)c2cccnc2)CC1 (centres undefined)	30	2300	12.5 (≈ 30.8 µM)		> 100
O=C(Oc1ccccc1)N1CCN(C(c2cccnc2)c2ccc(Cl)cc2F)CC1 (centres undefined)	5				> 100
Fc1cc(Cl)ccc1C(c1cccnc1)N1CCN(c2ccccc2)CC1 (centres undefined)	18				> 100
O=C(c1ccccc1)N1CCN(C(c2cccnc2)c2ccc(Cl)cc2F)CC1 (centres undefined)	70				> 100
COc1ccccc1N1CCN(C(c2ccc(OC(C)C)cc2)c2cccnc2)CC1 (centres undefined)	28				> 100
CC(C)c1ccc(S(=O)(=O)N2CCN(C(c3cncnc3)c3ccc(Cl)cc3F)CC2)cc1 (centres undefined)	18			> 100000	> 100
COc1ccccc1N1CCN(C(c2cncnc2)c2ccc(Cl)cc2F)CC1 (centres undefined)	65				> 100
CC(C)(C)C(=O)N1CCN(C(c2ccc(C#N)cc2)c2cccnc2)CC1 (centres undefined)	254			> 100000	> 100
Fc1cc(Cl)ccc1C(c1cccnc1)N1CCN(c2ncccn2)CC1 (centres undefined)	26				> 100
CN(C)C(=O)N1CCN(C(c2ccc(Cl)cc2)c2cccnc2)CC1 (centres undefined)	120			> 100000	> 100
CS(=O)(=O)N1CCN(C(c2ccc(C#N)cc2)c2cccnc2)CC1 (centres undefined)	365			> 100000	> 100
CC(C)(C)OC(=O)N1CCN(C(c2cccnc2)c2ccc(Cl)cc2F)CC1 (centres undefined)	20	1900	3.1 (≈ 7.64 µM)		> 100
Clc1ccc(C(c2cccnc2)N2CCN(c3ccccc3)CC2)cc1 (centres undefined)	34				> 100
O=C(Nc1ccccc1)N1CCN(C(c2ccc(Cl)cc2)c2cccnc2)CC1 (centres undefined)	9				> 100
Fc1cc(Cl)ccc1C(c1cncnc1)N1CCN(c2ccccc2)CC1 (centres undefined)	78				> 100
